What was measured:
[1] = Inhibition of EFS-induced contraction of Beagle dog bronchiole; type: functional, tissue-based, Canis lupus familiaris
[2] = Inhibition of EFS-induced contraction of human myometrium incubated for 60 mins; type: functional, tissue-based
How it was run: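 Human myometrial strips (donors aged 24–76) in a 15 mL Krebs bath at 37°C, under EFS at 15 V, 1.5 ms pulses, 10 s every 100 s, at a submaximal 15 Hz. Antagonist (10 or 100 nM) or vehicle was equilibrated for 60 min. Cumulative butaprost (0.1 nM–10 µM) or PGE2 (0.1 nM–3 µM) was given for at least five EFS responses per concentration. pKB was calculated from same-donor concentration ratios.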

[3] = Induction of relaxation in […] C57BL/6 mouse trachea at 0.1 to 30 uM incubated for 30 mins relative to control (reference value: 21.6 +/- 8.8%); type: functional; parameters: scale not given: the % may be the effect or the level left; settings: dose 0.1-30 µM, 0.5 h
[4] = Induction of relaxation in forskolin-induced carbachol pre-contracted C57BL/6 mouse trachea incubated for 30 mins; type: functional, tissue-based
How it was run: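 Male C57BL/6 tracheal rings at 0.35 g tension in Krebs (95% O2/5% CO2, 37°C). Rings were precontracted with 10 µM carbachol before cumulative half-log PGE2 (0.1 nM–30 µM). Curves were repeated in the same ring after 30 min with 3 nM antagonist or DMSO, and 10 µM forskolin set maximal relaxation. pKB = log(CR−1) − log[B].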

EC50 [1]: 0.139 µM
IC50 [2]: 0.0278 µM
EC50 [4]: 0.893 µM
SMILES: CCCC1([C@H](O)C/C=C/[C@H]2[C@H](O)CC(=O)[C@@H]2CCCCCCC(=O)OC)CCC1 [BUTAPROST]
Activity [3]: 69.1%
